Results on 5 molecules are retold here after ChEMBL document CHEMBL1155884, “Sinulodurins A and B, antiproliferative and anti-invasive diterpenes from the soft coral Sinularia dura” (J Nat Prod, 2008).

In one data set the test system is Escherichia coli. Briefly: Antimicrobial activity against Escherichia coli up to 50 ug/mL. The format is functional, organism-based.
The next data set deals with Staphylococcus aureus. Briefly: Antimicrobial activity against methicillin-resistant Staphylococcus aureus up to 50 ug/mL. Type of data set: functional, organism-based.
The subject of another data set is Vero. The data set can be described thus: Cytotoxicity against african green monkey Vero cells. Type of data set: cell-based. The note with it: chlorocebus sabaeus.
In a further data set the test system is Aspergillus fumigatus. The data set can be described thus: Antimicrobial activity against Aspergillus fumigatus up to 50 ug/mL. The format is functional, organism-based.
Data set [1] deals with Mycobacterium intracellulare. Briefly: Antimicrobial activity against Mycobacterium intracellular up to 50 ug/mL. The format is functional, organism-based.
For another data set, the system named is Cryptococcus neoformans. Briefly: Antimicrobial activity against Cryptococcus neoformans up to 50 ug/mL. Type of data set: functional, organism-based.
In a further data set the test system is Candida albicans. Briefly: Antimicrobial activity against Candida albicans up to 50 ug/mL. Type of data set: functional, organism-based.
For a further data set, the system named is Pseudomonas aeruginosa. The data set can be described thus: Antimicrobial activity against Pseudomonas aeruginosa up to 50 ug/mL. Type of data set: functional, organism-based.
The nature of data set [2]: Antiproliferative activity against mouse +SA cells assessed as cell viability after 4 days by MTT assay. Type of data set: functional, cell-based. As to conditions: 96 h. Put shortly: (§1)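 Highly malignant +SA mouse mammary epithelial cells kept in serum-free medium with 10 ng/mL EGF and 10 µg/mL insulin as mitogens. Seeded 5 × 10^4 cells/well, 6 wells/group, fed medium with compound at 0.01-1000 µM. Viable cell number determined by MTT colorimetric assay after 4 days in culture, compared against vehicle control.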

The species entered for data set [3] is Homo sapiens. Briefly: Antiinvasive activity against human PC-3M-CT+ cells at 50 uM after 48 hrs by spheroid disaggregation assay. The format is functional, cell-based. Put shortly:
(§2)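 Spheroids formed from 5 × 10^4 cells/mL in serum-free RPMI 1640 rocked in low-attachment wells at 37 °C for 2 days (150-300 µm, ~4 × 10^4 cells each). Single spheroid placed on ECM-coated well in serum-free medium, t=0 set 1 h after plating. Photographed at t=0, cultured 48 h at 37 °C, fixed, Diff-Quik stained. Migration diameter measured by micrometer minus initial diameter; given as average percent increase in surface area.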

For data set [4], the species on record is Homo sapiens. Briefly: Antiinvasive activity against human PC-3M-CT+ cells at 100 uM after 48 hrs by spheroid disaggregation assay. The format is functional, cell-based. Put shortly:
as §2

Data set [5] concerns +SA cell. Briefly: Antiproliferative activity against mouse +SA cells assessed as cell viability at 30 uM after 4 days by MTT assay. The format is functional, cell-based. Put shortly:
as §1

The species named for data set [6] is Homo sapiens. The data set can be described thus: Antiinvasive activity against human PC-3M-CT+ cells at 25 uM after 48 hrs by spheroid disaggregation assay. Type of data set: functional, cell-based. In a few lines:
as §2

The species entered for data set [7] is Homo sapiens. The data set can be described thus: Antiinvasive activity against human PC-3M-CT+ cells at 200 uM after 48 hrs by spheroid disaggregation assay. The format is functional, cell-based. Put shortly: as §2
In data set [8] the test system is +SA cell. The data set can be described thus: Antiproliferative activity against mouse +SA cells assessed as cell viability at 20 uM after 4 days by MTT assay. The format is functional, cell-based. In a few lines:
as §1
(Tetrazolium dyes change colour on reduction, which living cells bring about.)

Active and inactive are the calls of the source. The calls are words filed in the database; no cut-off is given here.

With `C=C1C=C2[C@@H](C[C@@H]1O)[C@@H](C)CC[C@@H]2[C@@H](C)CCC=C(C)C`, the outcome (with Escherichia coli; in the data set on Staphylococcus aureus; in the data set with Aspergillus fumigatus; in [1]; in the data set with Cryptococcus neoformans; with Candida albicans) was inactive. Besides, in the data set with Pseudomonas aeruginosa, the result was inactive. Further, the Activity result with Vero was “Not Active”.
`C=C1C=C2[C@H](CC1)[C@@H](C)CC[C@@H]2[C@@H](C)CCC=C(C)C`: the result (with Escherichia coli; with Staphylococcus aureus; in the data set on Aspergillus fumigatus; in data set [1]; with Cryptococcus neoformans; in the data set on Candida albicans) was inactive. In the data set with Pseudomonas aeruginosa, the outcome was inactive. Also, the Activity entry in the data set with Vero was “Not Active”.
With `CC(C)=CCC/C(C)=C/CC/C(C)=C/CC[C@]1(C)CCc2cc(O)cc(C)c2O1` [DELTA-TOCOTRIENOL], the half-inhibitory concentration (IC50) (usually the concentration needed to halve the response being measured) in [2] was found to be 7 µM.
For `C=C1C=C2[C@@H](CC1)[C@H](C)[C@H](OC(C)=O)C[C@H]2[C@H](C)C(OC(C)=O)C(=O)C=C(C)C` (stereo partly drawn) [SINULODURIN A], the outcome (in the data set on Escherichia coli; in the data set on Staphylococcus aureus; in the data set with Aspergillus fumigatus; in data set [1]; in the data set with Cryptococcus neoformans; in the data set on Candida albicans) was inactive. The outcome in the data set on Pseudomonas aeruginosa was inactive. The outcome in the data set filed under Homo sapiens [3], in the data set filed under Homo sapiens [4], in the data set on +SA cell [5], in the data set listed under Homo sapiens [6] and in the data set listed under Homo sapiens [7] was Active. In the data set on Vero, the Activity result was “Not Active”.
Take `C=C1C=C2[C@@H](CC1)[C@H](C)CC[C@H]2[C@H](C)C(OC(C)=O)C(=O)C=C(C)C` (stereo partly drawn) [SINULODURIN B]: the result (in the data set with Escherichia coli; in the data set on Staphylococcus aureus; in the data set on Aspergillus fumigatus; in data set [1]; in the data set with Cryptococcus neoformans; in the data set with Candida albicans) was inactive. Besides, in the data set with Pseudomonas aeruginosa, the result was inactive. The outcome in the data set filed under Homo sapiens [3], in the data set filed under Homo sapiens [4], in the data set with +SA cell [8], in the data set filed under Homo sapiens [6] and in the data set filed under Homo sapiens [7] was Active. In addition, the Activity entry in the data set on Vero is “Not Active”.
